Assay results reported in ChEMBL document CHEMBL4130635, “2,4-Diaminoquinazolines as Dual Toll-like Receptor (TLR) 7/8 Modulators for the Treatment of Hepatitis B Virus” (J Med Chem, 2018).
Calls of active or inactive are those of the source. The rule behind the calls is not given here.

What was measured:
Cynomolgus monkey [1] = assay: Anti-inflammatory activity in cynomolgus monkey plasma assessed as IL-10 levels at 30 mg/kg, po after 24 hrs by Luminex assay (reference value: 195 pg/ml); assay type: functional, Macaca fascicularis
Cynomolgus monkey [2] = assay: Activation of monocytes in cynomolgus monkey plasma assessed as upregulation of MCP1 levels at 1 mg/kg, po after 24 hrs by Luminex assay (reference value: 385 pg/ml); assay type: functional, Macaca fascicularis
Liver [3] = assay: Induction of IFNalpha levels in C57BL/6J mouse liver at 1 mg/kg, po by ELISA (reference value: 30 pg/g); assay type: functional
Liver [4] = assay: Anti-inflammatory activity in C57BL/6J mouse liver assessed as IL-10 levels at 0.3 mg/kg, po by multiplex assay (reference value: 2 pg/g); assay type: functional
In short: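 Mice (C57BL/6) got a single oral dose of 0.3–30 mg/kg in 20% HP-β-CD, in groups of 15. Three per group were sacrificed at 0.5, 1, 2, 4 or 7 h, and liver cytokines were measured by multiplex. Values were rounded to the nearest multiple of 5.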

[5] = biological target: T1, TLR7 and TLR8 (Homo sapiens) (UniProt Q9NYK1+Q9NR97); assay: Agonist activity at TLR7/8 in human PBMCs co-cultured with primary human hepatocytes infected with HBV genotype C for 12 days assessed as increase in GROalpha levels up to 5 uM measured after 42 days
Liver [6] = assay: Effect on cytokine profile in C57BL/6J mouse liver assessed as IFNgamma levels at 10 mg/kg, po by multiplex assay; assay type: functional
In short: (§1)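 Single oral gavage in 20% HP-β-CD to healthy C57BL/6 mice, groups of 15 at 0.3, 1, 3, 10 or 30 mg/kg. Three mice per group sacrificed at 0.5, 1, 2, 4 or 7 h. Plasma and liver cytokines by multiplex, maximum level reported, rounded to nearest multiple of 5.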

Cynomolgus monkey [7] = assay: Upregulation of Tlr7 expression in cynomolgus monkey plasma at 30 mg/kg, po after 24 hrs by Fluidigm RT-qPCR analysis (reference value: 1.8); assay type: functional, Macaca fascicularis
Liver [8] = assay: Effect on cytokine profile in C57BL/6J mouse liver assessed as IL-12p70 levels at 0.3 mg/kg, po by multiplex assay (reference value: 5 pg/g); assay type: functional, organism-based; in short: as §1
[9] = biological target: T1, TLR7 and TLR8 (Homo sapiens); assay: Agonist activity at TLR7/8 in human PBMCs co-cultured with primary human hepatocytes infected with HBV genotype C for 12 days assessed as increase in IL-10 levels up to 5 uM measured after 42 days
Cynomolgus monkey [10] = assay: Effect on cytokine profile in cynomolgus monkey plasma assessed as IL-12P70 levels at 3 mg/kg, po after 24 hrs by Luminex assay (reference value: 2.17 pg/ml); assay type: functional, organism-based; conditions: Macaca fascicularis
In short: (§2)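 Healthy cynomolgus monkeys given single oral doses of 1, 3, 9 and 30 mg/kg, with a 2-week wash-out planned between doses. Systemic cytokine levels in plasma were sampled at 0.5, 1, 2, 4, 9 and 24 h postdose.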

Plasma [11] = assay: Anti-inflammatory activity in C57BL/6J mouse plasma assessed as IL-10 levels at 1 mg/kg, po by multiplex assay (reference value: 120 pg/ml); assay type: functional; in short: as §1
Cynomolgus monkey [12] = assay: Activation of monocytes in cynomolgus monkey plasma assessed as upregulation of IL1Ra levels at 30 mg/kg, po after 24 hrs by Luminex assay (reference value: 320 pg/ml); assay type: functional, Macaca fascicularis
Cynomolgus monkey [13] = assay: Induction of ISG response in cynomolgus monkey plasma assessed as upregulation of Mx1 mRNA expression at 30 mg/kg, po after 24 hrs by Fluidigm RT-qPCR analysis (reference value: 1); assay type: functional, Macaca fascicularis
In short: (§3)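 Cynomolgus monkeys, single oral doses of 1, 3, 9 and 30 mg/kg with a planned 2-week wash-out between doses. Systemic ISG (ISG15, Mx1, OAS1) mRNA was measured by Fluidigm RT-qPCR at 1, 2, 4, 8 and 24 h postdose.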

[14] = Protein binding in rat plasma fraction at 5 uM after 4.5 hrs LC-MS/MS-based rapid equilibrium dialysis method; assay type: ADME, cell-free; conditions: read-out: PPB (converted)
Plasma [15] = assay: Proinflammatory activity in C57BL/6J mouse plasma assessed as CXCL-1 levels at 0.3 mg/kg, po by multiplex assay (reference value: 230 pg/ml); assay type: functional
Cynomolgus monkey [16] = assay: Induction of ISG response in cynomolgus monkey plasma assessed as upregulation of Oas1b mRNA expression at 1 mg/kg, po after 24 hrs by Fluidigm RT-qPCR analysis (reference value: 1); assay type: functional, Macaca fascicularis; in short: as §3
[17] = AUC (0 to last) in C57BL/6J mouse plasma at 30 mg/kg, po by LC-MS analysis; assay type: ADME, organism-based; set-up: dose 30 mg/kg, time 0 - last, route oral
In short: (§4)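 Healthy C57BL/6 mice were dosed once by mouth at 0.3, 1, 3, 10 or 30 mg/kg in 20% HP-β-CD, in groups of 15 per dose. Three mice per group were sacrificed at 0.5, 1, 2, 4 or 7 h, and plasma and liver compound levels were measured by LC–MS. Values were rounded to whole numbers.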

[18] = AUC (0 to last) in C57BL/6J mouse liver at 3 mg/kg, po by LC-MS analysis; assay type: ADME, organism-based; conditions: in vivo; in short: as §4
Cynomolgus monkey [19] = assay: Anti-inflammatory activity in cynomolgus monkey plasma assessed as IL-10 levels at 1 mg/kg, po after 24 hrs by Luminex assay (reference value: 195 pg/ml); assay type: functional, Macaca fascicularis
Liver [20] = assay: Proinflammatory activity in C57BL/6J mouse liver assessed as IL-6 levels at 10 mg/kg, po by multiplex assay (reference value: 10 pg/g); assay type: functional
Cynomolgus monkey [21] = assay: Induction of IFNalpha levels in cynomolgus monkey plasma at 9 mg/kg, po after 24 hrs by ELISA; assay type: functional, Macaca fascicularis; in short: as §2
Cynomolgus monkey [22] = assay: Induction of ISG response in cynomolgus monkey plasma assessed as upregulation of Mx1 mRNA expression at 9 mg/kg, po after 24 hrs by Fluidigm RT-qPCR analysis (reference value: 1); assay type: functional, Macaca fascicularis; in short: as §3
Cynomolgus monkey [23] = assay: Effect on cytokine profile in cynomolgus monkey plasma assessed as IP10 levels at 3 mg/kg, po after 24 hrs by Luminex assay (reference value: 18.5 pg/ml); assay type: functional, Macaca fascicularis; in short: as §2
Plasma [24] = assay: Proinflammatory activity in C57BL/6J mouse plasma assessed as TNFalpha levels at 3 mg/kg, po by multiplex assay (reference value: 70 pg/ml); assay type: functional
[25] = biological target: T1, TLR7 and TLR8 (Homo sapiens); assay: Agonist activity at TLR7/8 in human PBMCs co-cultured with primary human hepatocytes infected with HBV genotype C for 12 days assessed as increase in IFNgamma levels up to 5 uM measured after 42 days
Cynomolgus monkey [26] = assay: Toxicity in cynomolgus monkey assessed as induction of emesis at 30 mg/kg, po after 1 hr postdosing; assay type: organism-based, Macaca fascicularis; conditions: in vivo
[27] = biological target: Alpha-1A adrenergic receptor; assay: Inhibition of alpha-1A adrenergic receptor (unknown origin)
[28] = Stability in cynomolgus monkey hepatocytes assessed compound turnover at 1 uM after 60 mins; assay type: ADME, cell-based, Macaca fascicularis, Hepatocyte; conditions: read-out: Drug metabolism
Liver [29] = assay: Upregulation of IP-10 mRNA expression levels in C57BL/6J mouse liver at 1 mg/kg, po by RT-qPCR analysis (reference value: 1); assay type: functional
Cynomolgus monkey [30] = assay: Effect on cytokine profile in cynomolgus monkey plasma assessed as IL-12P70 levels at 1 mg/kg, po after 24 hrs by Luminex assay (reference value: 2.17 pg/ml); assay type: functional, organism-based; conditions: Macaca fascicularis; in short: as §2

With `CCC[C@@H](CCO)Nc1nc(N)nc2c(F)cccc12` the Activity (Cynomolgus monkey [1]) was 9135 pg/mL, the Activity (Cynomolgus monkey [2]) was 2820 pg/mL and the Activity (Liver [3]) was 215 pg/g. The Activity (Liver [4]) was 730 pg/g, the Activity [5] was “Active” and the Activity (Liver [6]) was 430 pg/g. For the same compound, the “fold change (FC)” value (Cynomolgus monkey [7]) was 4.2, the Activity (Liver [8]) was “Below limit of detection” and the Activity [9] was “Active”. For the same compound, the Activity (Cynomolgus monkey [10]) was “Below limit of detection”, the Activity (Plasma [11]) was 485 pg/mL and the Activity (Cynomolgus monkey [12]) was 2970 pg/mL. The “fold change (FC)” value (Cynomolgus monkey [13]) was 65, the fraction unbound at 4.5 h, 5 µM [14] was 0.47 and the Activity (Plasma [15]) was 2180 pg/mL. The “fold change (FC)” value (Cynomolgus monkey [16]) was 180, the AUC(0-t) [17] was 679 ng·h/mL and the AUClast [18] was 362 ng·h/g. For the same compound, the Activity (Cynomolgus monkey [19]) was 1275 pg/mL, the Activity (Liver [20]) was 3450 pg/g and the Activity (Cynomolgus monkey [21]) was >51200 pg/mL. For the same compound, the “fold change (FC)” value (Cynomolgus monkey [22]) was 55, the Activity (Cynomolgus monkey [23]) was 1490 pg/mL and the Activity (Plasma [24]) was 1665 pg/mL. The Activity [25] was “Active”, the Activity (Cynomolgus monkey [26]) was “Toxic” and the IC50 [27] was > 10 µM. The metabolised at 1 h, 1 µM [28] was 98%, the “fold change (FC)” value (Liver [29]) was 775 and the Activity (Cynomolgus monkey [30]) was “Below limit of detection”.
